Holding throughout (format): functional
The target in test [1] is Beta-2 adrenergic receptor (Rattus norvegicus) (UniProt P10608). Briefly: Agonist activity at beta2 adrenergic receptor in rat L6 cell lysate assessed as increase in intracellular 2-deoxyglucose uptake at 10 to 100 uM preincubated for 4 hrs followed by 2-deoxyglucose measured after 20 mins by fluorescence-based enzymatic assay relative to control. The method in brief:
(§1)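 L6 rat myoblasts (JCRB9081) were grown in DMEM with 10% FBS at 37°C under 10% CO2. At confluence they were differentiated in DMEM with 2% horse serum for 6–8 days. Cells were serum-starved, then exposed to sample in serum-free DMEM for 4 h, with 100 nM insulin as the positive control. They were rinsed in KRPH buffer pH 7.4 and given 1 mM 2-deoxyglucose for 20 min. After washing, cells were lysed in 0.05 M NaOH and lysate 2-deoxyglucose was quantified enzymatically by fluorescence.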

For test [2] the target is unchanged. Briefly: Agonist activity at beta2 adrenergic receptor in rat L6 cell lysate assessed as increase in intracellular 2-deoxyglucose uptake at 0.5 to 100 uM preincubated for 4 hrs followed by 2-deoxyglucose measured after 20 mins by fluorescence-based enzymatic assay relative to control. The method in brief: as §1
The target is the same in test [3]. Put plainly: Agonist activity at beta2 adrenergic receptor in rat L6 cell lysate assessed as increase in intracellular 2-deoxyglucose uptake at 0.1 to 100 uM preincubated for 4 hrs followed by 2-deoxyglucose measured after 20 mins by fluorescence-based enzymatic assay relative to higenamine. The method in brief: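 Differentiated L6 rat myotubes (2% horse serum, 6–8 days post-confluence) serum-starved, then exposed to sample in serum-free DMEM for 4 h; insulin 100 nM as positive control. Rinsed with KRPH buffer (pH 7.4), given 1 mM 2-deoxyglucose for 20 min, washed thrice, lysed in 0.05 M NaOH; lysate 2-deoxyglucose measured enzymatically by fluorescence.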

For test [4] the target is unchanged. Briefly: Agonist activity at beta2 adrenergic receptor in rat L6 cell lysate assessed as increase in intracellular 2-deoxyglucose uptake at 0.1 to 100 uM preincubated for 4 hrs followed by 2-deoxyglucose measured after 20 mins by fluorescence-based enzymatic assay relative to control. Summed up:
as §1

For test [5] the target is unchanged. Put plainly: Agonist activity at beta2 adrenergic receptor in rat L6 cell lysate assessed as increase in intracellular 2-deoxyglucose uptake at 100 uM preincubated for 4 hrs followed by 2-deoxyglucose measured after 20 mins by fluorescence-based enzymatic assay relative to control. The method in brief:
as §1

Test [6] deals with Beta-2 adrenergic receptor (Rattus norvegicus, UniProt P10608). Briefly: Agonist activity at beta2 adrenergic receptor in rat L6 cell lysate assessed as increase in intracellular 2-deoxyglucose uptake preincubated for 4 hrs followed by 2-deoxyglucose addition measured after 20 mins by fluorescence-based enzymatic assay relative to control. The method in brief:
as §1

Test [7] concerns the target Beta-2 adrenergic receptor (Rattus norvegicus) (UniProt P10608). Briefly: Agonist activity at beta2 adrenergic receptor in rat L6 cell lysate assessed as increase in intracellular 2-deoxyglucose uptake at more than 5 uM preincubated for 4 hrs followed by 2-deoxyglucose measured after 20 mins by fluorescence-based enzymatic assay relative to control. The method in brief:
as §1

Calls of active or inactive are those of the source. The calls are words filed in the database; no cut-off is given here.

A word on the EC50: it is the concentration at which the effect is half-maximal.

Sequence of Beta-2 adrenergic receptor (Rattus norvegicus) (P10608 whole entry, looked up): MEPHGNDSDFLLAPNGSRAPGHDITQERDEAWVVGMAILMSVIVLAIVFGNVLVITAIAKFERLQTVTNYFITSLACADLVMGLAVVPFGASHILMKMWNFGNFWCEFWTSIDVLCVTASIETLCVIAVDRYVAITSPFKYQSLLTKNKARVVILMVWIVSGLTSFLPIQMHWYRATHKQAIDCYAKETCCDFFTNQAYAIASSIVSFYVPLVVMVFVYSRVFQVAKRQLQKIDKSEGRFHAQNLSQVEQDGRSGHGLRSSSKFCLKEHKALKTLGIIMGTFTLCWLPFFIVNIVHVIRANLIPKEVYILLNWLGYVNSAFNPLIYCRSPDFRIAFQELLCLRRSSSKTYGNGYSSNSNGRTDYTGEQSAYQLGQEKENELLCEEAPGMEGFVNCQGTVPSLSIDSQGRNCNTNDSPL
Sequence of Beta-2 adrenergic receptor (P10608 whole entry): as the sequence (P10608 whole entry, looked up) above

As for `CNC[C@H](O)c1ccc(O)c(O)c1`, in test [1], the result was Active. For `COc1cc2c(cc1O)C(Cc1ccc(O)cc1)NCC2` (stereo unspecified), the fold change (FC) in test [2] stood at 1.6. Further, the Activity in test [3] was 40%. Consider `COc1ccc(CC2NCCc3cc(O)c(O)cc32)cc1` (stereo unspecified), for which, in test [4], the outcome was Active.

Turning to `CN1CCc2cc(O)c(O)cc2C1Cc1ccc(O)cc1` (stereo unspecified), in test [2], the result was Active. Further, the fold change (FC) in test [5] was 1.2.

`NC[C@H](O)c1ccc(O)c(O)c1`: the result in test [1] was Active. Take `OC[C@H]1O[C@@H](Oc2ccc(C[C@H]3NCCc4cc(O)c(O)cc43)cc2)[C@H](O)[C@@H](O)[C@@H]1O`: the EC50 in test [6] came out at 9 µM. Take `COc1cc2c(cc1OC)C(Cc1ccc(O)cc1)NCC2` (stereo unspecified): the result in test [4] was Active.

Consider `Oc1ccc(C[C@@H]2NCCc3cc(O)c(O)cc32)cc1` [(-)-HIGENAMINE], for which the EC50 in test [6] worked out at 0.6 µM. Take `COc1cc2c(cc1O)CCNC2Cc1ccc(O)cc1` (stereo unspecified): the result in test [2] was Active. In addition, in test [5], the fold change (FC) was 1.2. Turning to `Oc1ccc(CC2NCCc3cc(O)c(O)cc32)cc1` (stereo unspecified), the result in test [1] was Active. Also, the fold change (FC) in test [7] was above 2.

For `OC[C@H]1O[C@@H](Oc2ccc(C[C@@H]3NCCc4cc(O)c(O)cc43)cc2)[C@H](O)[C@@H](O)[C@@H]1O`, the EC50 in test [6] is 1.3 µM.

Turning to `Oc1ccc(C[C@H]2NCCc3cc(O)c(O)cc32)cc1` [(+)-HIGENAMINE], in test [6], the EC50 was 4.5 µM.

The values are drawn from ChEMBL document CHEMBL4177625, “Ability of higenamine and related compounds to enhance glucose uptake in L6 cells” (Bioorg Med Chem, 2017).
